Laboratory results: ChEMBL document CHEMBL4371052, “Diarylcarbonates are a new class of deubiquitinating enzyme inhibitor” (Bioorg Med Chem Lett, 2019)
Active and inactive are the calls of the source. No cut-off for these calls is given here.

Tests used:
[1] = biological target: T1, Ubiquitin carboxyl-terminal hydrolase isozyme L3 (Homo sapiens) (UniProt P15374); assay: Inhibition of UCHL3 in HEK293T cell lysates at 25 uM using HA-tagged vinyl-sulfone as substrate measured after 2 to 30 mins by Western blot analysis; type: subcellular; details: Lysate
T1 sequence (whole entry): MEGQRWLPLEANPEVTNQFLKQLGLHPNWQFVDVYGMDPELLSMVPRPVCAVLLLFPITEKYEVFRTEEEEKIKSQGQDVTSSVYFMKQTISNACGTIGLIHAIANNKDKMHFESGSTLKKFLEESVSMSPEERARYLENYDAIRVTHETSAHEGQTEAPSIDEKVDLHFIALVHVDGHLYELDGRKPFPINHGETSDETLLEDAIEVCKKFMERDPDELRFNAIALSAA
Method in brief: (§1)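 HEK 293T lysate (1.5 mg/ml) given compound (25 μM) or DMSO at the same time as HA-Ub-VS (1.5 μM). Aliquots withdrawn over time were run on SDS-PAGE and immunoblotted for HA.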

[2] = biological target: Ubiquitin carboxyl-terminal hydrolase 9X (Homo sapiens) (UniProt Q93008); assay: Inhibition of USP9x in HEK293T cell lysates assessed as enzyme recovery at 250 uM using HA-tagged vinyl-sulfone as substrate preincubated for 40 mins followed by 10-fold dilution and subsequent substrate addition measured up to 2 hrs by Western blot analysis; type: subcellular; details: Lysate
Chain of Ubiquitin carboxyl-terminal hydrolase 9X (Homo sapiens) (Q93008 whole entry, the tested form may be a part): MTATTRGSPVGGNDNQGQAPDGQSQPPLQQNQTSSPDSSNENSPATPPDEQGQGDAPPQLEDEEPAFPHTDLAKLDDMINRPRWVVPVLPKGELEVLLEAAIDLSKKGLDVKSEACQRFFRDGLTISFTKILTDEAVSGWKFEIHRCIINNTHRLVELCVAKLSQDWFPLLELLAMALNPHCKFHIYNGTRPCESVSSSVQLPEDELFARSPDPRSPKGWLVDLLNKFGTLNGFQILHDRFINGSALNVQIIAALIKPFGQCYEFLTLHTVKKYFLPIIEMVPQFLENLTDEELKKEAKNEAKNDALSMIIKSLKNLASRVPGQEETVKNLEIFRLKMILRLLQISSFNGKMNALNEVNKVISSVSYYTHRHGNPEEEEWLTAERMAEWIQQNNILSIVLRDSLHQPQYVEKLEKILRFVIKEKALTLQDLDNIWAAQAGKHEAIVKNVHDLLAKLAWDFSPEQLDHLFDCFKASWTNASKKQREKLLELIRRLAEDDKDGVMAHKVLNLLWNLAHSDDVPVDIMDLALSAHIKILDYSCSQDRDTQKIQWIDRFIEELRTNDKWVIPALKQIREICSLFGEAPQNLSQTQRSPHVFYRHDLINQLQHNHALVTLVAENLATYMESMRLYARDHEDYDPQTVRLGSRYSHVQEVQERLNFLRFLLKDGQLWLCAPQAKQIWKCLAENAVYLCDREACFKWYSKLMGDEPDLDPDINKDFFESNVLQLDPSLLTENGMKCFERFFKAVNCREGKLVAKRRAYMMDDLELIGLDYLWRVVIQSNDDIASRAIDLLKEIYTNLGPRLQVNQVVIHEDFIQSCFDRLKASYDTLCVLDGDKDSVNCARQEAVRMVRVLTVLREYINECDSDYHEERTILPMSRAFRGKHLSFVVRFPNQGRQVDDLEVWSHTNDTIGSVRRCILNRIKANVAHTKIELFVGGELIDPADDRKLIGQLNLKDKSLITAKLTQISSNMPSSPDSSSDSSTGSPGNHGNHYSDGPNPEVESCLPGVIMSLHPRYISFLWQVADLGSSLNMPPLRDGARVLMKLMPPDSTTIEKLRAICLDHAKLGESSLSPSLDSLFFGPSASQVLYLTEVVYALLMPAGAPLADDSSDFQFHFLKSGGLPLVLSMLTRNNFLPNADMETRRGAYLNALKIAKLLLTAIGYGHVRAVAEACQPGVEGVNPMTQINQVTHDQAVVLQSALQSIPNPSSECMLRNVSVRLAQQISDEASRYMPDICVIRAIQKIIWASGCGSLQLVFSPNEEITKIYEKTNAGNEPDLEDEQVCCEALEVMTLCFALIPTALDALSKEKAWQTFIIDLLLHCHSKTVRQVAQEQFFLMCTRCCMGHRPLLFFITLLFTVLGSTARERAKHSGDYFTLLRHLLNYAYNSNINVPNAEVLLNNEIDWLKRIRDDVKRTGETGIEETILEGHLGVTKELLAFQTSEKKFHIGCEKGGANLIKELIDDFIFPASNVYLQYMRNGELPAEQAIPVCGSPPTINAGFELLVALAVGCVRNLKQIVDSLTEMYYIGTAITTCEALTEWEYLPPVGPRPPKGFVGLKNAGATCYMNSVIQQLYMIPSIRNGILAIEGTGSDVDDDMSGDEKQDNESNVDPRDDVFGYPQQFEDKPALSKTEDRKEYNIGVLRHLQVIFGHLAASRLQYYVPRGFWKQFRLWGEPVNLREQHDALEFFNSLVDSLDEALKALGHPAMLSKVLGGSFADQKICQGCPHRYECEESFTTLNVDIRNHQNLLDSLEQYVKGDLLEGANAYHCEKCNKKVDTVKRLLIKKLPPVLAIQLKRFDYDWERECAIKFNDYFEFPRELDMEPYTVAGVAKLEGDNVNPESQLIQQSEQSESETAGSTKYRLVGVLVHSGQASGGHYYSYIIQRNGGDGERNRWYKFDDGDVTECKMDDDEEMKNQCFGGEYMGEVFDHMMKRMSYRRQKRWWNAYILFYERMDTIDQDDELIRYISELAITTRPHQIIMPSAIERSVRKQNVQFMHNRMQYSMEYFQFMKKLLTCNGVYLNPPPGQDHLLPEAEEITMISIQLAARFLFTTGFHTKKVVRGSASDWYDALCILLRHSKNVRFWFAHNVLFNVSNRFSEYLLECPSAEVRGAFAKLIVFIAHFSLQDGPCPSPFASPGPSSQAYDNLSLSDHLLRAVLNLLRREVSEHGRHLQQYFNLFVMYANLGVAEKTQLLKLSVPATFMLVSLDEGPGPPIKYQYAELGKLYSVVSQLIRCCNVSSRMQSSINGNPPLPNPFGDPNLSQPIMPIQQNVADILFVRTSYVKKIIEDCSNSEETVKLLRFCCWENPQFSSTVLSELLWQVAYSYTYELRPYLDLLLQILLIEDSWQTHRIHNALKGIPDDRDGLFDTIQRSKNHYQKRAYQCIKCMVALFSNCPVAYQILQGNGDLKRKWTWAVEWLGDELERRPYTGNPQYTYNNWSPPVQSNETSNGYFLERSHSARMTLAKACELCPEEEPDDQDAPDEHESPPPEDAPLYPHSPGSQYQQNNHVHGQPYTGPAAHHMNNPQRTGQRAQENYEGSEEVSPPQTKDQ

[3] = biological target: Pancreatic elastase (Sus scrofa) (UniProt P08419+P00772); assay: Inhibition of porcine pancreatic elastase; type: protein assay
[4] = biological target: Ubiquitin carboxyl-terminal hydrolase isozyme L1 (Homo sapiens) (UniProt P09936); assay: Inhibition of UCHL1 in HEK293T cell lysates at 25 uM using HA-tagged vinyl-sulfone as substrate preincubated for 19 to 60 mins followed by substrate addition and measured after 19 to 25 mins by Western blot analysis; type: subcellular; details: Lysate
Chain of Ubiquitin carboxyl-terminal hydrolase isozyme L1 (Homo sapiens) (P09936 whole entry, looked up): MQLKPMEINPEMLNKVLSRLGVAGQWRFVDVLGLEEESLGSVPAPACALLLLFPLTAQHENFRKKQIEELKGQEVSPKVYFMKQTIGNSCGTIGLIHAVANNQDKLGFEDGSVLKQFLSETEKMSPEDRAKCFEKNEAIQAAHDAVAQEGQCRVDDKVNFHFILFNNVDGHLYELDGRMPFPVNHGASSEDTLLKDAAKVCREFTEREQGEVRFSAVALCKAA

[5] = biological target: T1, Ubiquitin carboxyl-terminal hydrolase isozyme L3 (Homo sapiens); assay: Inhibition of UCHL3 in HEK293T cell lysates at 25 uM using HA-tagged vinyl-sulfone as substrate preincubated for 19 to 60 mins followed by substrate addition and measured after 19 to 25 mins by Western blot analysis; type: subcellular; details: Lysate
[6] = biological target: Ubiquitin carboxyl-terminal hydrolase 7 (Homo sapiens) (UniProt Q93009); assay: Inhibition of USP7 in human MCF7 cells assessed as increase in p53 expression at 25 uM after 4 hrs by Western blot analysis; type: cell-based
Chain of Ubiquitin carboxyl-terminal hydrolase 7 (Homo sapiens) (Q93009 whole entry, looked up): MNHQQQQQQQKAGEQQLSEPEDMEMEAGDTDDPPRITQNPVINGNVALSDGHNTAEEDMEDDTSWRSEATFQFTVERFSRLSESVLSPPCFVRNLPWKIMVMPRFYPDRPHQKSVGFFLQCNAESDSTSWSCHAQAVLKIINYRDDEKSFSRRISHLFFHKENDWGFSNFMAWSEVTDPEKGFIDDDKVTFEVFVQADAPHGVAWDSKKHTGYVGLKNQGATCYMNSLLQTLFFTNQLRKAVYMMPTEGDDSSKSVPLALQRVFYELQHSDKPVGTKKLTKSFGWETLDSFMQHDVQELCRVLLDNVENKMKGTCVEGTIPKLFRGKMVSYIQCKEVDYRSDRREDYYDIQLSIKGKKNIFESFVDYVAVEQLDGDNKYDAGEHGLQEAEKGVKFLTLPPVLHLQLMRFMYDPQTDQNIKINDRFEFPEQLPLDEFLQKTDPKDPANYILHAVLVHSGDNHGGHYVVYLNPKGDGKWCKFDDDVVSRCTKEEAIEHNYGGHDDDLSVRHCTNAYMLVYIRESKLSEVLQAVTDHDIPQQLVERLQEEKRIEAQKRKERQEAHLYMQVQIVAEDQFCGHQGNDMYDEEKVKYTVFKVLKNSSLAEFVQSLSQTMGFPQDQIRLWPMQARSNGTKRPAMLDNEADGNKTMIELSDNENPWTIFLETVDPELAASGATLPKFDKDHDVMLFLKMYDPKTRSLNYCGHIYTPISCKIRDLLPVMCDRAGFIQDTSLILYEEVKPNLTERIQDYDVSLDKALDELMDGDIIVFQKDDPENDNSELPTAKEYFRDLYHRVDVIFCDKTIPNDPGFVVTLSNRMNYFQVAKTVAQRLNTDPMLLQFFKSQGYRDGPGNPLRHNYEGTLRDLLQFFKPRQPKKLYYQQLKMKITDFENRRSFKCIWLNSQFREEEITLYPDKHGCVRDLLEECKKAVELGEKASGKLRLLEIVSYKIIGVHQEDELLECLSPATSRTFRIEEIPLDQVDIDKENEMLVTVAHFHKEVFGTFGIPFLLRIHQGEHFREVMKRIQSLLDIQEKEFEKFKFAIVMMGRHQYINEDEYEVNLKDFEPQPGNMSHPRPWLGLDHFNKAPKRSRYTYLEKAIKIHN
Method in brief: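 MCF7 cells treated with compound for 4 h. Mdm2, p53 and p21 levels were determined by immunoblotting.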

[7] = biological target: Ubiquitin carboxyl-terminal hydrolase isozyme L5 (Homo sapiens) (UniProt Q9Y5K5); assay: Inhibition of UCHL5 in HEK293T cell lysates at 25 uM using HA-tagged vinyl-sulfone as substrate measured after 2 to 30 mins by Western blot analysis; type: subcellular; details: Lysate; method in brief: as §1
Chain of Ubiquitin carboxyl-terminal hydrolase isozyme L5 (Homo sapiens) (Q9Y5K5 whole entry): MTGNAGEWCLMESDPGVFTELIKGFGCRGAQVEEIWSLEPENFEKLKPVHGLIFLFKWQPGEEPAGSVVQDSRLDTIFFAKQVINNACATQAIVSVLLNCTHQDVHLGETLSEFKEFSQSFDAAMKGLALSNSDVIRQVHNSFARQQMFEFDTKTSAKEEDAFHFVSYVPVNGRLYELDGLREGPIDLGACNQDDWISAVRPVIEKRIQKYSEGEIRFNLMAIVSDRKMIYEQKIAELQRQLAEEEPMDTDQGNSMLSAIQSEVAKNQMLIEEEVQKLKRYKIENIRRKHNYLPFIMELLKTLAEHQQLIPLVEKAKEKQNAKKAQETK

[8] = biological target: T1, Ubiquitin carboxyl-terminal hydrolase isozyme L3 (Homo sapiens); assay: Inhibition of UCHL3 in HEK293T cell lysates assessed as enzyme recovery at 250 uM using HA-tagged vinyl-sulfone as substrate […] followed by 10-fold dilution and subsequent substrate addition measured within 15 mins by Western blot analysis; type: subcellular; details: Lysate
[9] = biological target: Ubiquitin carboxyl-terminal hydrolase 7 (Homo sapiens) (UniProt Q93009); assay: Inhibition of USP7 in human MCF7 cells assessed as increase in p53 expression after 4 to 48 hrs by Western blot analysis; type: cell-based
[10] = biological target: T2, Ubiquitin carboxyl-terminal hydrolase 19 (Homo sapiens) (UniProt O94966); assay: Inhibition of USP19 in HEK293T cell lysates at 25 uM using HA-tagged vinyl-sulfone as substrate measured after 2 to 30 mins by Western blot analysis; type: subcellular; details: Lysate; method in brief: as §1
T2 sequence (whole entry): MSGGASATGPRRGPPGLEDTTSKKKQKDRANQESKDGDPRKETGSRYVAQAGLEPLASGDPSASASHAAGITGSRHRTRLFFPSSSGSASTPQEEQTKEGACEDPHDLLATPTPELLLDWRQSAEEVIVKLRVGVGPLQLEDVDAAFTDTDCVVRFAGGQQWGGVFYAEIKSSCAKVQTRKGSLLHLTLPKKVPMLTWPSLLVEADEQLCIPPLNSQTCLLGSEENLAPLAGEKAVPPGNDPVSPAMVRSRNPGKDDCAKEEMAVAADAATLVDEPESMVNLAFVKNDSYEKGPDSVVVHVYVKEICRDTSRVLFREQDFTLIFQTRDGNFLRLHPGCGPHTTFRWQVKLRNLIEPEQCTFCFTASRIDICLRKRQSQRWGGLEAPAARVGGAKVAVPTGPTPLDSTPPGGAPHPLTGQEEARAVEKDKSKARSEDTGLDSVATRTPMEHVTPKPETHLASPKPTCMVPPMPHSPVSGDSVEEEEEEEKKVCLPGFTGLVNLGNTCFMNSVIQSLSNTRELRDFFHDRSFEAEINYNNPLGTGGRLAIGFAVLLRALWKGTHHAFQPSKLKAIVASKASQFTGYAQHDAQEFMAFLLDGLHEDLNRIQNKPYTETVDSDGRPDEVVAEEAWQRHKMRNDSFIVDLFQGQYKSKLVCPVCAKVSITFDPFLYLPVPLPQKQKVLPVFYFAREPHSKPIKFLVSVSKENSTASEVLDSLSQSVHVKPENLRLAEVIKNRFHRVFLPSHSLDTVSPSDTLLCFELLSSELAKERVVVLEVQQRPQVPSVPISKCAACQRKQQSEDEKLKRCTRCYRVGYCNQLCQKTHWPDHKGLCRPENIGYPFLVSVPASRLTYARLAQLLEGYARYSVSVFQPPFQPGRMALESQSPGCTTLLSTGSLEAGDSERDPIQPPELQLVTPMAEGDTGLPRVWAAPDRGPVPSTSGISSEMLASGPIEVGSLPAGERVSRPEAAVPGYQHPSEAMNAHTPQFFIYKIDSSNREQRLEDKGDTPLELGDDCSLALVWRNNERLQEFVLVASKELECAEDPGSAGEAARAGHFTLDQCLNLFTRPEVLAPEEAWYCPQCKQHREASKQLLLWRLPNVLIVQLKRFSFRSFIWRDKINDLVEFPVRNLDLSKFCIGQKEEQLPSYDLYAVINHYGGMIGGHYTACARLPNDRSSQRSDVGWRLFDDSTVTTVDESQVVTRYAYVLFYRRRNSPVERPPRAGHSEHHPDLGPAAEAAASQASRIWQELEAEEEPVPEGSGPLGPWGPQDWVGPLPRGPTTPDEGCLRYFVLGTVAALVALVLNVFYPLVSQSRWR

[11] = biological target: Ubiquitin carboxyl-terminal hydrolase 9X (Homo sapiens) (UniProt Q93008); assay: Inhibition of recombinant His6-tagged USP9x catalytic domain (unknown origin) assessed as association constant using Ub-AMC as substrate by fluorescence assay
[12] = biological target: Ubiquitin carboxyl-terminal hydrolase 7 (Homo sapiens) (UniProt Q93009); assay: Inhibition of USP7 in HEK293T cell lysates assessed as ratio of HA-Ub-VS modified USP7 to total USP7 at 100 uM using HA-Ub vinyl-sulfone as substrate preincubated for 19 to 60 mins followed by substrate addition and measured after 19 to 25 mins by Western blot analysis (reference value: 0.5); type: subcellular; details: Lysate
Method in brief: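 HEK 293T lysate incubated with compound, then treated with HA-Ub-VS. Samples were run on SDS-PAGE and blotted with anti-USP7, and the probe-modified USP7 band was distinguished from unmodified USP7.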

[13] = biological target: Ubiquitin carboxyl-terminal hydrolase 9X (Homo sapiens) (UniProt Q93008); assay: Inhibition of USP9x in HEK293T cell lysates at 25 uM using HA-tagged vinyl-sulfone as substrate measured after 2 to 30 mins by Western blot analysis; type: subcellular; details: Lysate; method in brief: as §1

inhibition [1]: inactive
inhibition [2]: inactive
inhibition [3]: inactive
inhibition [4]: inactive
inhibition [5]: inactive
Activity [6]: Active
inhibition [7]: inactive
inhibition [8]: Active
Activity [9]: Active
inhibition [10]: inactive
K [11]: 49 M⁻¹ s⁻¹
Ratio [12]: 0.3
inhibition [13]: inactive
SMILES: NCc1ccc(OC(=O)Oc2ccc3ccccc3c2)cc1
